# Test results: ChEMBL document CHEMBL1157135, “Synthesis and structure-activity relationships of potent 4-fluoro-2-cyanopyrrolidine dipeptidyl peptidase IV inhibitors” (Bioorg Med Chem, 2008)
# The source made the active and inactive calls. The calls are words filed in the database; no cut-off is given here.
# Experiments:
# [1] = Chemical stability in aqueous buffer solution at pH 6.8 after 6 hrs; assay type: physicochemical; settings: read-out: Stability
# Summary of the method: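 Residual amount determined by reverse-phase HPLC (UV 210 nm, acetonitrile–H2O buffer elution at 1.0 mL/min) after 6 h incubation at 37 °C in pH 6.8 aqueous buffer; dihydrochloride salt used for one reference compound.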
# Dipeptidyl peptidase 4 = Dipeptidyl peptidase 4 (Homo sapiens, UniProt P27487); assay type: cell-free, Plasma
# [2] = Drug level in Wistar rat plasma at 1 mg/kg, po after 6 hrs; assay type: ADME, organism-based; parameters: dose 1 mg/kg, route oral; settings: read-out: Drug uptake
# Summary of the method: (§1)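 Male Wistar rats, 8 weeks old, fasted overnight; single oral dose 1 mg/kg as aqueous solution. Jugular vein blood (200 µL) at 0.5, 1, 2, 6 h; plasma deproteinized with acetonitrile, supernatant analysed by LC–MS/MS (C18 column, ammonium acetate/acetonitrile eluent, ESI).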
# [3] = Drug level in Wistar rat plasma at 1 mg/kg, po after 0.5 hr; assay type: ADME, organism-based; parameters: dose 1 mg/kg, route oral; settings: read-out: Drug uptake; summary of the method: as §1
# [4] = Drug level in Wistar rat plasma at 1 mg/kg, po after 1 hr; assay type: ADME, organism-based; parameters: dose 1 mg/kg, route oral; settings: read-out: Drug uptake; summary of the method: as §1
# [5] = Drug level in Wistar rat plasma at 1 mg/kg, po after 2 hrs; assay type: ADME, organism-based; parameters: dose 1 mg/kg, route oral; settings: read-out: Drug uptake; summary of the method: as §1
# Rattus norvegicus [6] = experiment: Increase in insulin secretion in Zucker fatty rat plasma at 0.1 mg/kg, po after 30 mins by OGTT; assay type: functional, organism-based; parameters: dose 0.1 mg/kg
# Summary of the method: (§2)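 Male Zucker fatty rats (lean controls), 10 weeks, fasted overnight, n = 6. Compound in distilled water given orally (0.1 or 0.3 mg/kg) 30 min before oral glucose 2 g/kg. Orbital sinus blood under ether anesthesia at set times; plasma glucose, insulin and DPP-IV activity measured. Mean ± SE; Dunnett's or Student's t-test vs vehicle.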
# Rattus norvegicus [7] = experiment: Reduction of hyperglycemia in Zucker fatty rat at 0.1 mg/kg, po after 30 mins by OGTT; assay type: functional, organism-based; parameters: dose 0.1 mg/kg; summary of the method: as §2
# Rattus norvegicus [8] = experiment: Reduction of hyperglycemia in Zucker fatty rat at 0.3 mg/kg, po by after 30 mins OGTT; assay type: functional, organism-based; parameters: dose 0.3 mg/kg; summary of the method: as §2
# Rattus norvegicus [9] = experiment: Inhibition of DPP4 activity in Zucker fatty rat plasma at 0.1 mg/kg, po upto 120 mins by OGTT; assay type: functional, organism-based; parameters: dose 0.1 mg/kg; summary of the method: as §2
# Rattus norvegicus [10] = experiment: Increase in insulin secretion in Zucker fatty rat plasma at 0.3 mg/kg, po after 30 mins by OGTT; assay type: functional, organism-based; parameters: dose 0.3 mg/kg; summary of the method: as §2
# Rattus norvegicus [11] = experiment: Inhibition of DPP4 activity in Zucker fatty rat plasma at 0.3 mg/kg, po upto 120 mins by OGTT; assay type: functional, organism-based; parameters: dose 0.3 mg/kg; summary of the method: as §2
# Rattus norvegicus [12] = experiment: Inhibition of DPP4 activity in Zucker fatty rat plasma at 0.3 mg/kg, po after 15 mins by OGTT; assay type: functional, organism-based; parameters: dose 0.3 mg/kg; summary of the method: as §2
# Rattus norvegicus [13] = experiment: Inhibition of DPP4 activity in Zucker fatty rat plasma at 0.1 mg/kg, po after 15 mins by OGTT; assay type: functional, organism-based; parameters: dose 0.1 mg/kg; summary of the method: as §2
# Chain of Dipeptidyl peptidase 4 (P27487 whole entry): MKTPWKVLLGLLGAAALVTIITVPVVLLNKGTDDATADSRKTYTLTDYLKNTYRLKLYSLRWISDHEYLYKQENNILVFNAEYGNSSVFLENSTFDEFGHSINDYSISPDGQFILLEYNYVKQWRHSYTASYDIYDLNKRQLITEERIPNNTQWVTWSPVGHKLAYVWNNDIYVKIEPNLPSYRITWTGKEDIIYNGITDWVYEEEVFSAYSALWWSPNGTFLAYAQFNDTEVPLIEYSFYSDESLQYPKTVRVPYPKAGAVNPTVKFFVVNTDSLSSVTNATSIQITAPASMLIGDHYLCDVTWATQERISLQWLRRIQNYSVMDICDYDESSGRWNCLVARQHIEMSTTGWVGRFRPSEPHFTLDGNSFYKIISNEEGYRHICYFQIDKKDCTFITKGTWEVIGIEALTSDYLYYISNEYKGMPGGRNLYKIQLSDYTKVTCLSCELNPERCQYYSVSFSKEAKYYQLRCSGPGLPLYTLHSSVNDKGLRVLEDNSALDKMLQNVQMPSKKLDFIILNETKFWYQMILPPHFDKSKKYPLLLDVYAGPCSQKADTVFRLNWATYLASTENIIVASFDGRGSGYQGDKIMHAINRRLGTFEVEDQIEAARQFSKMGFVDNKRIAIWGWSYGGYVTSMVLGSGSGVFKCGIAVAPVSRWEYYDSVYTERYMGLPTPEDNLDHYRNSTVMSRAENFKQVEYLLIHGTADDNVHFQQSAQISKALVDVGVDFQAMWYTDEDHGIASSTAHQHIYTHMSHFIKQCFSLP
Compound,remaining at 6 h [1],IC50 (Dipeptidyl peptidase 4),concentration at 6 h [2],concentration at 0.5 h [3],concentration at 1 h [4],concentration at 2 h [5],other results
N#Cc1ccc(NCCNCC(=O)N2C[C@@H](F)C[C@H]2C#N)nc1,86%,,,,,,
C#CC(CC)(CC)NCC(=O)N1C[C@@H](F)C[C@H]1C#N,,> 0.316 µM,,,,,
CC(C)CNCC(C)(C)NCC(=O)N1C[C@@H](F)C[C@H]1C#N,,> 0.316 µM,,,,,
N#Cc1ccc(NCCNCC(=O)N2C[C@@H](F)C[C@H]2C#N)nc1.O=C(O)/C=C\C(=O)O,,,6 ng/mL,157 ng/mL,62 ng/mL,8 ng/mL,
CC(C)(CO)NCC(=O)N1C[C@@H](F)C[C@H]1C#N,96%,,31 ng/mL,355 ng/mL,274 ng/mL,168 ng/mL,Activity (Rattus norvegicus [6]): Active; Activity (Rattus norvegicus [7]): Active; Activity (Rattus norvegicus [8]): Active; Activity (Rattus norvegicus [9]): Active; Activity (Rattus norvegicus [10]): Active; Activity (Rattus norvegicus [11]): Active; Activity (Rattus norvegicus [12]): Active; Activity (Rattus norvegicus [13]): Active
CC[C@H](C)[C@@H](N)C(=O)N1C[C@@H](F)C[C@H]1C#N,70%,,1 ng/mL,195 ng/mL,24 ng/mL,5 ng/mL,
